Results reported in ChEMBL document CHEMBL3745614, “Potent and selective N-(4-sulfamoylphenyl)thiourea-based GPR55 agonists” (Eur J Med Chem, 2016).
Activity calls are given as the source filed them. No cut-off for these calls is given here.

Experiments:
[1] = target: T1, G-protein coupled receptor 55 (Homo sapiens, UniProt Q9Y2T6); assay: Agonist activity at human GPR55 expressed in CHOK1 cells at 10 uM by pathHunter beta-arrestin assay relative to LPI; assay type: cell-based; settings: CHO-K1
In short: (§1)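 PathHunter eXpress GPR55 CHO-K1 β-arrestin kit run per the kit protocol, compounds screened at 10 μM. Luminescence read and expressed as percentage of the signal from bovine liver LPI at 1 μM. Mean with range of two experiments, each done in duplicate.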

[2] = target: T1, G-protein coupled receptor 55; assay: Agonist activity at human GPR55 expressed in HEK293 cells assessed as calcium signalling by fura 2-based digital epifluorescence microscopy; assay type: functional, cell-based
In short: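 HEK293 cells stably expressing GPR55, grown on poly-L-lysine coated glass coverslips and serum-starved overnight. Compounds applied by bath perfusion in HEPES-buffered saline at 30-32 °C. Single-cell fura 2 ratiometric imaging (350/380 nm) every 5 s. Peak responses pooled from 24 cells (12 random cells from each of two experiments) per concentration; EC50 with 95% CI from concentration-response curves. ARA-LPI used as reference agonist.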

[3] = target: Cannabinoid receptor 1 (Homo sapiens) (UniProt P21554); assay: Agonist activity at CBR1 (unknown origin) assessed as [35S]GTPgammaS binding at 10 uM by […] assay relative to control; assay type: functional
[4] = target: Cannabinoid receptor 2 (Homo sapiens) (UniProt P34972); assay: Antagonist activity at human CBR2 assessed as [35S]GTPgammaS binding at 10 uM by […] assay relative to control; assay type: functional; set-up: scale not given: the % may be the effect or the level left
[5] = target: Cannabinoid receptor 2 (Homo sapiens) (UniProt P34972); assay: Agonist activity at CBR2 (unknown origin) assessed as [35S]GTPgammaS binding at 10 uM by […] assay relative to control; assay type: functional
[6] = target: T2, Fatty-acid amide hydrolase 1 (Homo sapiens) (UniProt O00519); assay: Inhibition of human FAAH expressed in African green monkey COS-7 cell membranes using [3H]-AEA as substrate assessed as residual activity at 10 uM preincubated for 10 mins followed by substrate addition measured after 10 mins by liquid scintillation counting analysis relative to control
T2 sequence (whole entry): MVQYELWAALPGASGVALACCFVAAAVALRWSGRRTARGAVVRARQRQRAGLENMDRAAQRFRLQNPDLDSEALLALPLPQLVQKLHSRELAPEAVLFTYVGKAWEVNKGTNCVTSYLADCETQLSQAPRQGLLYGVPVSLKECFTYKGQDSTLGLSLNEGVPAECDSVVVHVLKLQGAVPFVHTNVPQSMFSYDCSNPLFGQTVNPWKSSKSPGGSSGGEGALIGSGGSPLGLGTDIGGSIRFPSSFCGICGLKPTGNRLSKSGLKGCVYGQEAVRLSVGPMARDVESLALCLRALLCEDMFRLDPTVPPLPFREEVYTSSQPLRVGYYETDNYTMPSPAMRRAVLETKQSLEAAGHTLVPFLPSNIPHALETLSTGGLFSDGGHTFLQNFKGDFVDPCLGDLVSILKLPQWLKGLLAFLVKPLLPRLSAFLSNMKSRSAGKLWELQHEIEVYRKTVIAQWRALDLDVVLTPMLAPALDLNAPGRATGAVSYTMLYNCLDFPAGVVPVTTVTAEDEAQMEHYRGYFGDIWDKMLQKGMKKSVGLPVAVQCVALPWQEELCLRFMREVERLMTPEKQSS
In short: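 Membranes of COS-7 cells overexpressing hFAAH, 1 μg protein per incubation. Substrate 20 μM AEA including 10 nM [3H]AEA (60 Ci/mmol). Compounds tested at 10 μM.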

[7] = target: T3, Monoglyceride lipase (Homo sapiens) (UniProt Q99685); assay: Inhibition of human MGL expressed in […] cells using 2AG as substrate assessed as residual activity at 10 uM preincubated for 10 mins followed by substrate addition measured after 10 mins by HPLC analysis; assay type: cell-based
T3 sequence (whole entry): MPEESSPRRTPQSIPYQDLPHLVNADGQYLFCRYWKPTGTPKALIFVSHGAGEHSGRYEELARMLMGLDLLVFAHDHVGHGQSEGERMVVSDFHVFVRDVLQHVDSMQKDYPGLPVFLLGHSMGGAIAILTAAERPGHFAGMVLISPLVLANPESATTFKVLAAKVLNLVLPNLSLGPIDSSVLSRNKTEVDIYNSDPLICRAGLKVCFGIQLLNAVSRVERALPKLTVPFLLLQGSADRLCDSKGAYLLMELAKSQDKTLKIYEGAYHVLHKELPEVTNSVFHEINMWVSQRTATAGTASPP
In short: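 Lysates of HEK cells overexpressing hMGL, 2.5 μg protein per incubation, substrate at 50 μM. Compounds tested at 10 μM.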

[8] = target: T4, Lysophosphatidylserine lipase ABHD12 (Homo sapiens) (UniProt Q8N2K0); assay: Inhibition of human ABHD12 expressed in […] cells using 2-AG as substrate assessed as glycerol liberation at 10 uM preincubated for 30 mins followed by 2-AG addition measured for 90 mins by fluorescent glycerol assay relative to control; assay type: cell-based; set-up: scale not given: the % may be the effect or the level left
T4 sequence (whole entry): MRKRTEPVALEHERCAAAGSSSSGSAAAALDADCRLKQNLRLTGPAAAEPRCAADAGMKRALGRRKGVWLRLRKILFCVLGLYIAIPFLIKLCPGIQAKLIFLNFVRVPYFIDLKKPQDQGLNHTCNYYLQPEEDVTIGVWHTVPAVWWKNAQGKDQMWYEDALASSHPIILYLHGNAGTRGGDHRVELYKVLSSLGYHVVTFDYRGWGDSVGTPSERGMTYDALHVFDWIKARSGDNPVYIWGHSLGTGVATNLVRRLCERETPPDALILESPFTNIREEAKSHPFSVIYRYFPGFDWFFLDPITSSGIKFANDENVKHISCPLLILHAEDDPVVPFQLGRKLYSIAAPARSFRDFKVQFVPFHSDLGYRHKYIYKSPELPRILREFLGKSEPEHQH
In short: (§2)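 Lysates of HEK293 cells transiently overexpressing hABHD6 or hABHD12, 0.3 μg protein/well. Pretreated 30 min with DMSO or compound, then 2-AG added (12.5 μM final). Glycerol release coupled enzymatically to H2O2-dependent resorufin formation; fluorescence (ex 530/em 590 nm) followed kinetically for 90 min.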

[9] = target: T4, Lysophosphatidylserine lipase ABHD12 (Homo sapiens); assay: Inhibition of human ABHD12 expressed in […] cells using 2-AG as substrate assessed as glycerol liberation at 1 uM preincubated for 30 mins followed by 2-AG addition measured for 90 mins by fluorescent glycerol assay relative to control; assay type: cell-based; set-up: scale not given: the % may be the effect or the level left; in short: as §2
[10] = target: T5, Monoacylglycerol lipase ABHD6 (Homo sapiens) (UniProt Q9BV23); assay: Inhibition of human ABHD6 expressed in […] cells using 2-AG as substrate assessed as glycerol liberation at 10 uM preincubated for 30 mins followed by 2-AG addition measured for 90 mins by fluorescent glycerol assay relative to control; assay type: cell-based; set-up: scale not given: the % may be the effect or the level left; in short: as §2
T5 sequence (whole entry): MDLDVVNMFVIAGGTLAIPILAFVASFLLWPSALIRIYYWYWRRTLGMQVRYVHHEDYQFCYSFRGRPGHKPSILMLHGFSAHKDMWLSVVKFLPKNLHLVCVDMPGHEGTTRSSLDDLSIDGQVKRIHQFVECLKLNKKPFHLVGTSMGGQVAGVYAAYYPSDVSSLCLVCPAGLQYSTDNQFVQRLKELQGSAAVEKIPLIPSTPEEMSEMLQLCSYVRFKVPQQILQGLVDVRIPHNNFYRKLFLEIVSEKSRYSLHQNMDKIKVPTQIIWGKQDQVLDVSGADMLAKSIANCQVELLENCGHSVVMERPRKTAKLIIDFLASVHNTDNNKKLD

[11] = target: T5, Monoacylglycerol lipase ABHD6 (Homo sapiens); assay: Inhibition of human ABHD6 expressed in […] cells using 2-AG as substrate assessed as glycerol liberation at 1 uM preincubated for 30 mins followed by 2-AG addition measured for 90 mins by fluorescent glycerol assay relative to control; assay type: cell-based; set-up: scale not given: the % may be the effect or the level left; in short: as §2
[12] = target: T1, G-protein coupled receptor 55; assay: Agonist activity at human GPR55 expressed in CHOK1 cells at 10 uM by pathHunter beta-arrestin assay relative to control; assay type: cell-based; settings: CHO-K1; in short: as §1
[13] = target: Cannabinoid receptor 1 (Homo sapiens) (UniProt P21554); assay: Antagonist activity at human CBR1 assessed as [35S]GTPgammaS binding at 10 uM by radiometric assay relative to control; set-up: scale not given: the % may be the effect or the level left
[14] = target: T1, G-protein coupled receptor 55; assay: Agonist activity at human GPR55 expressed in HEK293 cells assessed as calcium signalling at 10 uM by fura 2-based digital epifluorescence microscopy; assay type: functional, cell-based
[15] = target: T6, Sodium- and chloride-dependent glycine transporter 1 (Homo sapiens, UniProt P48067); assay: Inhibition of GlyT1 (unknown origin) expressed in HEK293 cells by scintillation proximity assay; assay type: cell-based
T6 sequence (P48067 whole entry): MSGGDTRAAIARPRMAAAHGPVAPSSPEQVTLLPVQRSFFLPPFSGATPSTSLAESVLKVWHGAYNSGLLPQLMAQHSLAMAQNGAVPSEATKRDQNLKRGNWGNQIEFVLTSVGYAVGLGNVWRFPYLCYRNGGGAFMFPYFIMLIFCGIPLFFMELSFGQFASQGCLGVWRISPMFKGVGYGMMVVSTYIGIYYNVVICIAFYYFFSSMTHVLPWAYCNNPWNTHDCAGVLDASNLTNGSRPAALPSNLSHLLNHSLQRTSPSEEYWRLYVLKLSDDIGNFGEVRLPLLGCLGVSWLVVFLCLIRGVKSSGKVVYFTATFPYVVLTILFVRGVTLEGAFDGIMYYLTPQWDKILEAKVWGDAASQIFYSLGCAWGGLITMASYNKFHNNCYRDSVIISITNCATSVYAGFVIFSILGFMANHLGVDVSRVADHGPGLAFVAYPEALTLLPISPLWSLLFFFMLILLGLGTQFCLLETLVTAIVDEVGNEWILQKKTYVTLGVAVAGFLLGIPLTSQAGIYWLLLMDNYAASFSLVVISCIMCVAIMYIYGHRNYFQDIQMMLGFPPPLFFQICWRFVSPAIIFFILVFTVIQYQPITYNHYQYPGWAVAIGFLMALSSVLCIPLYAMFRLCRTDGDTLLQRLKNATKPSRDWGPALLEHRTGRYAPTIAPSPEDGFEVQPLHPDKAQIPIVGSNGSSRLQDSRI

[16] = target: T1, G-protein coupled receptor 55; assay: Agonist activity at human GPR55 expressed in Saccharomyces cerevisiae by beta-galactosidase reporter assay

T1 sequence (Q9Y2T6 whole entry): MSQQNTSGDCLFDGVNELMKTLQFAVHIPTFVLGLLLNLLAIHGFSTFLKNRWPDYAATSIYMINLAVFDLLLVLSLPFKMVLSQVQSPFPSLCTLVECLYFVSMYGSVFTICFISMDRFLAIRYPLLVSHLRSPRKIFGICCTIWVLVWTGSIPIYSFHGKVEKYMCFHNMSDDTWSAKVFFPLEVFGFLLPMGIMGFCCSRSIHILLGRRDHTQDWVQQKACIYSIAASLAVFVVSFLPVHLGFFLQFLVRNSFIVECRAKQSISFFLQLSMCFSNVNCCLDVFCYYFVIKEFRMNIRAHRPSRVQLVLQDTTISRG
Chain of Cannabinoid receptor 2 (Homo sapiens) (P34972 whole entry): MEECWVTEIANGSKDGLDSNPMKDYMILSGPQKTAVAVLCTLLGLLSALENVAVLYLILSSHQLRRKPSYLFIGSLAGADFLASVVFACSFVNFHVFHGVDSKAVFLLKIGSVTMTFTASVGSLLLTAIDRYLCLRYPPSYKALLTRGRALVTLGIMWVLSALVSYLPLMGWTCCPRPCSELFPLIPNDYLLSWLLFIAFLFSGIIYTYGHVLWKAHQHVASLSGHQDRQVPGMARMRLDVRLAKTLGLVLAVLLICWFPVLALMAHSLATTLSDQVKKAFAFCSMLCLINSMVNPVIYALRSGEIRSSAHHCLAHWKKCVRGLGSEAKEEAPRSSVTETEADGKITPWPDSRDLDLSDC
Chain of Cannabinoid receptor 1 (Homo sapiens) (P21554 whole entry): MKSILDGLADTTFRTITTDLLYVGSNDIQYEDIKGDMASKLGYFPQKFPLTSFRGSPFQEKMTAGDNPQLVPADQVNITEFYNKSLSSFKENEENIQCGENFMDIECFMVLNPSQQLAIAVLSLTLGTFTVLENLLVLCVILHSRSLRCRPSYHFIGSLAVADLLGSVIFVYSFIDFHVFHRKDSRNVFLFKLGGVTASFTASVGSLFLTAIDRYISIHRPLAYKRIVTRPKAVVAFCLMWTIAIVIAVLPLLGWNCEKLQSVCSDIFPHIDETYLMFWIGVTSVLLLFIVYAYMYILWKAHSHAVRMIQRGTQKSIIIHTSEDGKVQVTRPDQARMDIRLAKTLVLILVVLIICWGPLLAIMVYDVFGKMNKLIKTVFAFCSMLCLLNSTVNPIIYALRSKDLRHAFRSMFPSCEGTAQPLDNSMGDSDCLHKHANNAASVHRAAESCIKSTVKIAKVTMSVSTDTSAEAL

Structure (SMILES)	Activity [1]	EC50 [2]	Activity [3]	Activity [4]	Activity [5]	Activity [6]	Activity [7]	Activity [8]	Activity [9]	Activity [10]	Activity [11]	Activity [12]	Activity [13]	Activity [14]	IC50 [15]	EC50 [16]
CC(C)CNS(=O)(=O)c1ccc(NC(=S)NC(=O)c2ccc(-c3ccccc3)cc2)cc1	165%	30.9 nM	119%	86%	85%	105%	107%	65%	95%	59%	106%	242%	93%	–	–	–
O=C(NC(=S)Nc1ccc(S(=O)(=O)NCCc2c[nH]c3ccccc23)cc1)c1ccc(-c2ccccc2)cc1	90%	–	103%	106%	96%	85%	102%	–	101%	–	99%	132%	94%	inactive	–	–
O=C(NC(=S)Nc1ccc(S(=O)(=O)NCc2ccc(I)cc2)cc1)c1ccc(-c2ccccc2)cc1	107%	–	100%	95%	95%	93%	98%	–	100%	–	103%	157%	98%	inactive	–	–
CS(=O)(=O)c1ccc(-c2ccc(F)cc2)c(C(=O)N2CCN(c3ccc(N)cc3F)CC2)c1	–	–	–	–	–	–	–	–	–	–	–	–	–	–	10000 nM	158 nM
COC(C)c1ccc(N2CCN(C(=O)c3cc(S(C)(=O)=O)ccc3-c3ccc(F)cc3)CC2)c(F)c1 (centres undefined)	–	–	–	–	–	–	–	–	–	–	–	–	–	–	20 nM	316 nM
